# Compound activity (PubChem)
# DNMT1 block = human DNMT1 methyltransferase inhibitors, primary screen, biochemical, molecular beacon, fluorescence, HinP1I cleavage, uHTS | DNA (cytosine-5)-methyltransferase 1 (Homo sapiens), P26358 | inhibition (reported as % activation of signal), % at 10 µM | 360,000 compounds, 0.83% hits; in the data active = inhibition above about 50%
# SUMO1 PPI mod = modulators of SUMO1 protein-protein interactions, primary screen, biochemical, uHTS | Small ubiquitin-related modifier 1 (Homo sapiens), P63165 | SUMO1 binding to a labelled peptide, TR-FRET, 1 h | inhibition, % at 20 µM | 360,000 compounds, 0.33% hits | AID 602429, 2012; in the data active = inhibition above about 37%
# Target sequence (P63165 whole entry, looked up): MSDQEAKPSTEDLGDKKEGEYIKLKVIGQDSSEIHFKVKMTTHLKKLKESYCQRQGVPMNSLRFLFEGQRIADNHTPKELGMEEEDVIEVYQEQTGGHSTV
# Rpn11 inh = Rpn11 (PSMD14) deubiquitinase inhibitors, primary screen, biochemical, fluorescence polarization, uHTS | human 26S proteasome, Ub4-pepOG fluorescence polarization; 20S core pre-blocked with epoxomicin | inhibition, % at 20 µM | 360,000 compounds, 0.59% hits | AID 588493, 2011;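 active = inhibition at 20 µM, scaled to each plate's controls, above about 33%, limit read from the data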
# Target sequence (O00487 whole entry, looked up): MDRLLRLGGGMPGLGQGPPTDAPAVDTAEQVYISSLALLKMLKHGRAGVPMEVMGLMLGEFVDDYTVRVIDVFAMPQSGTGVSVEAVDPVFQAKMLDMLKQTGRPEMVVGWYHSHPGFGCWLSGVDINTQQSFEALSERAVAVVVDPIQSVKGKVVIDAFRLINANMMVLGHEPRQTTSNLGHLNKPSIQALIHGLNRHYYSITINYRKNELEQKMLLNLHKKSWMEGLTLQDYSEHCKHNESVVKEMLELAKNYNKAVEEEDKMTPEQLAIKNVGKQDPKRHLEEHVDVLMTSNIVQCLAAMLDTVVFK
# STEP block = STEP phosphatase inhibitors, primary screen, biochemical, fluorescence intensity, uHTS; recombinant STEP, OMFP fluorogenic substrate; Tyrosine-protein phosphatase non-receptor type 5 (Homo sapiens), P54829; AID 588621, 2011; inhibition, % at 20 µM; 360,000 compounds, 0.25% hits;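 active = inhibition at 20 µM, scaled per plate between control wells, above about 37%, limit read from the data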;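 also: 0% = DMSO with enzyme and substrate and 100% = substrate only without enzyme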
#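 System: STEP phosphatase, cell-free reaction; Buffer or medium: Bis-Tris pH 6.0 buffer with DTT, detergent; Incubation: 20 min at room temperature, dark; Measured by: fluorescence, 480/540 nm.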
# LMPTP block = LMPTP phosphatase inhibitors, primary screen, biochemical, fluorescence intensity, uHTS; Low molecular weight phosphotyrosine protein phosphatase (Homo sapiens), P24666; recombinant LMPTP-A, OMFP fluorogenic substrate; inhibition, % at 20 µM; 360,000 compounds, 0.22% hits;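 active = compounds that cut the enzyme signal by at least half of the control window in the single-dose screen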;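 also: plate controls were DMSO wells with enzyme plus substrate for no effect and substrate without enzyme for full effect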
# Target sequence (P24666 whole entry, looked up): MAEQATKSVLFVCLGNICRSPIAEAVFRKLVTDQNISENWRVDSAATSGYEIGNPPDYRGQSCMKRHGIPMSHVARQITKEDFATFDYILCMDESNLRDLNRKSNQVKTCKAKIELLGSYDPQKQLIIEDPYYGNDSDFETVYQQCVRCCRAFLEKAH
#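 Test system: LMPTP-A, protein tyrosine phosphatase of low molecular weight; Input: 0.625 nM enzyme; Incubation: 50 min dark incubation at room temperature; Signal: endpoint fluorescence intensity from OMFP dephosphorylation; Read-out basis: % inhibition versus control wells.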
# Scp-1 inhibitor = Scp-1 phosphatase inhibitors, primary screen, biochemical, colorimetric, uHTS | Recombinant Scp1, phosphopeptide, malachite green phosphate absorbance | 340,000 compounds, 0.88% hits | AID 493091, 2011 | inhibition, % at 20 µM | Carboxy-terminal domain RNA polymerase II polypeptide A small phosphatase 1 (Homo …;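 active = inhibition above about 50% at 20 µM, limit read from the data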;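 also: plate controls were DMSO wells with enzyme for no effect and wells lacking enzyme for full effect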
#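 Test system: SCP-1 catalytic domain; Buffer or medium: Acidic Tris acetate buffer with magnesium and detergent; Also added: Phosphorylated 17-residue peptide substrate; Compound: single 20 µM dose, 1% DMSO; Schedule: enzyme reaction 45 min at room temperature, colour 5 min, stabilisation 30 min; Signal: Phosphate-binding colour reagent, absorbance read at 630 nm.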
# DNMT1 interf DR = spectral interference with molecular beacon fluorescence, dose response, artefact control for DNMT1 inhibitor project, biochemical, fluorescent molecular beacon | shares compounds with DNMT1 block | spectral interference counter-screen | IC50, µM | 200 tested, under 10 active | AID 602382, 2012; call rule not given here
# DNMT1 confirm = DNMT1 methyltransferase inhibitor retest, confirmation, biochemical, molecular beacon, fluorescence, single concentration | 2,300 compounds, 8% hits | DNMT1 molecular beacon HinP1I cleavage | inhibition, % at 10 µM | shares compounds with DNMT1 block | AID 602385, 2012;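 active = average inhibition of at least 30% in the single-concentration confirmation test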
# DNMT1 interf = counter-screen for DNMT1 inhibitors: spectral interference. shares compounds with DNMT1 block. DNMT1 molecular beacon spectral interference counterscreen, fluorescence 485/520. activation (fluorescence interference), % at 10 µM. 2,300 compounds, 1% hits. AID 602387;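 active = activation of at least 30% at 10 µM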;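 also: DNMT1 catalytic domain with a HinP1I cleavage step and a FAM/dabcyl DNA beacon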
# * = called active by the depositor; / = no result shown. Hits are enriched below; roughly 2.3% of the tested compounds scored in any of these assays.
SMILES,DNMT1 block,SUMO1 PPI mod,Rpn11 inh,STEP block,LMPTP block,Scp-1 inhibitor,DNMT1 confirm,DNMT1 interf,others
Cc1ccc(S(=O)(=O)N2CCOCC2)cc1C(=O)N1CCC(Cc2ccccc2)CC1,0,-3,3,-2,-1,-5,/,/,
O=C1NN(c2ccccc2)C(=O)C1=Cc1ccccc1O,9,-12,-2,1,-2,/,/,/,
Cc1c(/C=C2\SC(=O)N(CC(=O)Nc3ccc4c(c3)OCO4)C2=O)c2ccccc2n1C,6,-7,9,-2,3,-7,/,/,
Cc1ccc(CSc2nnc(-c3ccc4c(c3)OCO4)o2)cc1,-6,-1,4,0,2,-13,/,/,
O=C(CNC(=O)c1sc2ccccc2c1Cl)Nc1ccccc1F,13,-4,0,0,1,-6,/,/,
N#CC1=C(c2ccccc2)/C(=C/c2ccccc2)OC1=O,19,6,4,4,0,-7,/,/,
O=C(Nc1cc2nn(-c3ccccc3)nc2cc1Cl)c1ccco1,75*,-7,14,2,13,-10,0,-5,
O=C(CN1N=C(c2ccccc2)CCC1=O)NCCCN1CCc2ccccc2C1,1,-2,-8,1,1,-3,/,/,
CCOC(=O)c1c(NC(=O)COC(=O)Cn2c(C)nc3ccccc32)sc2c1CCCC2,65*,-9,16,10,27,5,5,1,
COc1cccc(/C=C/C(=O)c2c(O)cc(C)oc2=O)c1O,6,11,1,1,-1,-13,/,/,
CC(=O)c1ccc(N2CCN(C(=O)Cc3n[nH]c(=O)c4ccccc34)CC2)cc1,66*,0,1,-1,0,-3,1,1,
O=C(CSc1nc2ccccc2c(=O)n1-c1ccccc1)N1CCc2ccccc21,53*,3,-2,6,1,3,-2,-10,
Cc1ccc2nc(NC(=O)/C=C/c3ccc4c(c3)OCO4)sc2c1,56*,-1,-2,10,8,6,2,-4,
CCC(=O)Nc1ccc2nc3c(=O)[nH]c(=S)[nH]c3nc2c1,55*,-3,-23,6,6,67*,4,3,
O=C(O)c1cc(-c2ccco2)nn1-c1ccc(Cl)cc1,96*,25,22,11,11,67*,12,3,
COC(=O)C1=C(O)/C(=C\c2ccc(CNC(=O)C(=O)Nc3ccc(C)c(C)c3)o2)N=C1C,86*,11,18,4,8,-1,6,11,
NS(=O)(=O)c1ccc(CCNC(=O)COC(=O)C2COc3ccccc3O2)cc1 (stereo unspecified),0,0,4,2,0,-1,/,/,
COCCn1c(=N)c(C(=O)NCCc2ccccc2)cc2c(=O)n3cccc(C)c3nc21,3,-14,-2,-1,3,3,/,/,
O=C(CSc1nnc(-c2ccco2)o1)c1ccc[nH]1,55*,18,-10,1,53*,40,6,3,
C=Cc1ccc(Cn2c(C)c(C(=O)NCc3ccc(Cl)c(Cl)c3)sc2=O)cc1,-20,3,10,-1,3,/,/,/,
Cc1ccc(C)c(OCC(=O)N/N=C/c2c(C)nn(-c3ccccc3)c2Cl)c1C,53*,1,1,4,-2,-10,0,0,
O=C(CCCN1C(=O)/C(=C\c2ccccc2)SC1=S)Nc1cccc(C(=O)O)c1,1,-24,-1,-1,1,-7,/,/,
C/C(=N/NC(=O)CCC(=O)Nc1ccc(Br)cc1)c1ccc(Br)cc1,16,1,-8,-1,-1,-15,/,/,
O=C1CC(c2ccco2)CC(O)=C1C=NCC1CCNCC1 (stereo unspecified),67*,49*,-29,0,0,-5,1,5,
Cc1cccn2c(=O)c3cc(C(N)=S)c(=N)n(CCCOC(C)C)c3nc12,62*,-9,19,6,22,-2,4,0,
SMILES,DNMT1 block,SUMO1 PPI mod,Rpn11 inh,STEP block,LMPTP block,Scp-1 inhibitor,DNMT1 confirm,DNMT1 interf,others
CC12CCC(C(=O)NCCCN3CCOCC3)(C(Br)C1=O)C2(C)C (stereo unspecified),0,-6,-2,1,-2,7,/,/,
Clc1ccc2nc(-c3ccco3)c(Cc3ccccc3)n2c1,64*,5,5,-1,7,/,5,3,
COC(=O)c1cccc(CN2C(=O)C(C)Sc3cc(Cl)ccc32)c1 (stereo unspecified),0,-3,-2,-2,3,/,/,/,
O=C(O)c1ccc(Cl)c(S(=O)(=O)Nc2ccc(S(=O)(=O)N3CCCC3)cc2)c1,1,12,4,0,-1,3,/,/,
O=C(N/N=C/c1ccc([N+](=O)[O-])o1)c1cc(-c2ccncc2)nc2ccccc12,7,-10,-8,0,3,29,/,/,
COc1cccc(C(=O)N2CCN(C3CCN(Cc4ccccc4)CC3)CC2)c1OC,-2,-1,-10,-3,-3,-7,/,/,
O=C(c1ccc2c(=O)n3c(nc2c1)CCC3)N1CCN(S(=O)(=O)c2ccccc2Br)CC1,-2,4,-3,2,0,-5,/,/,
CC(C)NC(=O)N(C)C[C@@H]1Oc2c(NC(=O)C3CCOCC3)cccc2C(=O)N([C@@H](C)CO)C[C@H]1C,2,2,-2,0,-1,-5,/,/,
Cc1cccc(N2C(=O)CC(Sc3nc(C)cc(C)n3)C2=O)c1 (stereo unspecified),2,-1,-4,-2,0,-7,/,/,
O=C(CCl)Nc1nc(-c2ccco2)c(-c2ccco2)s1,38,22,15,-3,2,-7,/,/,
OCCOCCN1CCN(C2=Nc3ccccc3Sc3ccccc32)CC1,-1,2,-2,-3,2,-6,/,/,
CCC1CCc2sc(C(=O)O)cc2C1 (stereo unspecified),4,3,0,-8,-2,-10,/,/,
CCn1c(CC(=O)Nc2ccccc2)n[nH]c1=S,82*,2,0,-4,-4,-12,6,7,
C=CCn1c(SCC(=O)NCC2CCCO2)nc2scc(-c3ccco3)c2c1=O (stereo unspecified),2,5,6,-3,1,-4,/,/,
CCNC(=O)COC(=O)c1cc(-c2ccco2)nc2ccccc12,71*,-2,-30,0,5,70*,12,3,
